Measurements taken from ChEMBL document CHEMBL1154198, “Chemical genetics of Plasmodium falciparum” (Nature, 2010).

How the values were obtained:
Plasmodium falciparum [1] = assay: ST_JUDE: Plasmodium falciparum 3D7 EC50 (uM) as measured by SYBR green dye; format: functional, organism-based
Plasmodium falciparum [2] = assay: ST_JUDE: Plasmodium falciparum K1 EC50 (uM) as measured by SYBR green dye; format: functional, organism-based
Plasmodium falciparum [3] = assay: ST_JUDE: Cytotoxicity against Plasmodium falciparum 3D7; format: functional, organism-based
Summary of the method: (§1)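 Asexual P. falciparum grown in human erythrocytes, exposed to compounds for 72 h, and growth read as the DNA quantity in treated versus control cultures. Dose-response run at 12 concentrations from 10 μM to 5 nM.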

Plasmodium falciparum [4] = assay: ST_JUDE: Cytotoxicity against Plasmodium falciparum K1; format: functional, organism-based; summary of the method: as §1
Plasmodium falciparum [5] = assay: ST_JUDE: Cytotoxicity against Plasmodium falciparum V1/S; format: functional, organism-based
Toxoplasma gondii = assay: ST_JUDE: Growth inhibition of to Toxoplasma gondii, in human U-2OS cells, as measured by luciferase.; format: functional, organism-based; conditions: RH, U2OS
Summary of the method: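 T. gondii parasites engineered to express luciferase; drug sensitivity read by luminescence.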

Trypanosoma brucei = assay: ST_JUDE: Cytotoxicity using luciferase to measure ATP as an indicator of the viability of Trypanosoma brucei; format: functional, organism-based
Leishmania major = assay: ST_JUDE: Cytotoxicity using Alamar Blue to measure viability of Leishmania major; format: functional, organism-based
Summary of the method: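 L. major promastigotes; drug susceptibility read with Alamar Blue.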

[6] = ST_JUDE: Cytotoxicity using luciferase to measure ATP as an indicator of the viability of human foreskin fibroblast cells (BJ); format: toxicity, cell-based
[7] = ST_JUDE: Cytotoxicity using luciferase to measure ATP as an indicator of the viability of human epithelial hepatocellular carcinoma cells (HepG2); format: toxicity, cell-based
[8] = ST_JUDE: Cytotoxicity using luciferase to measure ATP as an indicator of the viability of human epithelial embryonic kidney cells (HEK293); format: toxicity, cell-based
[9] = ST_JUDE: Cytotoxicity using luciferase to measure ATP as an indicator of the viability of human Burkitt''s lymphoma lymphoblast cells (Raji); format: toxicity, cell-based
Plasmodium falciparum [10] = assay: ST_JUDE: Cytotoxicity against Plasmodium falciparum Dd2; format: functional, organism-based
Plasmodium falciparum [11] = assay: ST_JUDE: Cytotoxicity against Plasmodium falciparum W2; format: functional, organism-based
Plasmodium falciparum [12] = assay: ST_JUDE: Cytotoxicity against Plasmodium falciparum SB-A6; format: functional, organism-based
Plasmodium falciparum [13] = assay: ST_JUDE: Cytotoxicity against Plasmodium falciparum D10 transfected with yeast DHOD; format: functional, organism-based

SMILES	EC50 (Plasmodium falciparum [1]) [µM]	EC50 (Plasmodium falciparum [2]) [µM]	EC50 (Plasmodium falciparum [3]) [µM]	EC50 (Plasmodium falciparum [4]) [µM]	EC50 (Plasmodium falciparum [5]) [µM]	EC50 (Toxoplasma gondii) [µM]	EC50 (Trypanosoma brucei) [µM]	EC50 (Leishmania major) [µM]	EC50 [6] [µM]	EC50 [7] [µM]	EC50 [8] [µM]	EC50 [9] [µM]	EC50 (Plasmodium falciparum [10]) [µM]	EC50 (Plasmodium falciparum [11]) [µM]	EC50 (Plasmodium falciparum [12]) [µM]	EC50 (Plasmodium falciparum [13]) [µM]
CCc1ccc(Nc2cc(C)c3ccc(O)cc3n2)cc1	0.733	0.127	0.636	0.188	0.182	> 23.9	> 41.8	> 18.7	> 43.6	23.5	> 43.6	30.8	0.784	0.714	0.831	0.595
CCO/C(O)=C1\C(C)=NC2=C(C(=O)CC(c3ccc(OC)c(OC)c3)C2)C1c1ccccc1C (stereo not given)	0.102	0.135	0.0971	0.12	0.104	> 23.4	> 40.9	> 18.3	> 42.7	> 42.7	> 42.7	> 42.7	0.0965	0.0549	0.0875	0.0877
Cc1ccc(NC(=O)C2c3ccccc3C(=O)N(CC(C)C)C2c2cccs2)cc1C (stereo not given)	0.0631	0.129	0.208	0.182	0.348	> 22.6	6.31	> 17.6	> 41.2	> 41.2	> 41.2	> 41.2	0.323	3.81	0.232	0.182
Oc1ccc(Br)cc1CN1CCN(Cc2ccccc2)CC1	0.867	0.419	1.23	0.401	0.582	> 14.9	> 26	> 11.6	> 27.1	> 27.1	> 27.1	> 27.1	0.776	0.848	2.05	1.75
CCN(CC)c1ccc(/C=C/c2ccc3ccc(OC)cc3[n+]2CC)cc1	1.13	0.803	0.422	0.419	0.413	4.17	0.441	0.0024	> 16.8	1.92	> 16.8	0.484	0.229	0.304	0.449	0.308
Oc1ccc(Br)cc1CN1CCN(C2CC3CCC2C3)CC1 (stereo not given)	0.289	0.181	0.501	0.131	0.29	> 20.9	> 36.6	> 16.4	> 38.2	> 38.2	> 38.2	> 38.2	0.285	0.519	0.953	0.864
COCCO/C(O)=C1\C(C)=NC2=C(C(=O)CC(c3ccc(OC)c(OC)c3)C2)C1c1ccc(F)cc1 (stereo not given)	0.253	0.0946	0.74	0.517	1.62	> 23.2	17.4	> 18.2	> 42.4	> 42.4	> 42.4	> 42.4	0.526	0.47	2.67	2.99
CC(C)c1ccc(NC(=O)/C=C/c2ccccc2Cl)cc1	1.1	0.942	> 10.5	> 10.5	> 10.5	> 22.3	23.1	> 17.4	> 40.7	> 40.7	> 40.7	> 40.7	1.61	0.416	> 10.5	> 10.5
CCCCCOc1ccc(N(C(C)=O)C2=C(N3CCOCC3)C(=O)c3ccccc3C2=O)cc1	0.327	0.208	0.075	0.0775	0.07	> 19.8	1.84	> 15.5	> 36.2	22.6	> 36.2	3.26	1.47	> 9.29	0.0596	0.0362
CC(C)c1ccc(CNCC(O)c2ccccc2)cc1 (stereo not given)	1.35	0.439	2.4	0.992	1.15	> 29	14.4	> 22.6	> 52.9	> 52.9	34.5	23.2	2.25	1.68	4.3	4.1
